Laboratory results published in ChEMBL document CHEMBL1139323, “Radiosynthesis, in vitro and in vivo evaluation of 123I-labeled anandamide analogues for mapping brain FAAH” (Bioorg Med Chem, 2009).

Assays:
Brain [1] = assay: Drug uptake in NMRI mouse brain at 4 to 5 uCi, iv after 3 mins post injection; assay type: ADME, organism-based; conditions: in vivo, 0.05 h
Outline: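 Adult male NMRI mice (20–25 g) given 4–5 µCi radiotracer iv via tail vein in 200 µl ethanol/saline (8:92). Killed by cervical dislocation under isoflurane at set times after injection, n = 3 per time point. Brain removed and weighed, radioactivity gamma-counted. Uptake given as %ID/g tissue ± SD.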

Stomach [2] = assay: Drug uptake in NMRI mouse stomach at 4 to 5 uCi, iv after 1 min post injection; assay type: ADME, organism-based; conditions: in vivo
Outline: (§1)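 Adult male NMRI mice (20–25 g) given 4–5 µCi of 123I-tracer iv via tail vein in ethanol/saline (8:92). Killed by cervical dislocation under isoflurane at set times, n = 3 per time point. Organs removed and weighed, radioactivity gamma-counted. Uptake expressed as %ID/g tissue ± SD.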

Brain [3] = assay: Stability in NMRI mouse brain at 3 uCi; assay type: ADME, tissue-based
Outline: (§2)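 Brain and EDTA plasma from three male NMRI mice, kept on ice, spiked ex vivo with 3 µCi 123I-tracer. Extracted with acetonitrile and centrifuged; supernatant and pellet gamma-counted for extraction efficiency. Supernatant analysed by radio-TLC (silica, hexane/ethyl acetate 4:6) and C18 HPLC (acetonitrile/water/formic acid 80:20:0.1), fractions gamma-counted.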

[4] = Drug uptake in NMRI mouse small intestine at 4 to 5 uCi, iv after 10 mins post injection; assay type: ADME, organism-based; conditions: in vivo; outline: as §1
Plasma = assay: Stability in NMRI mouse plasma at 3 uCi; assay type: ADME, cell-free; outline: as §2
[5] = Drug uptake in NMRI mouse large intestine at 4 to 5 uCi, iv after 10 mins post injection; assay type: ADME, organism-based; conditions: in vivo; outline: as §1
Stomach [6] = assay: Drug uptake in NMRI mouse stomach at 4 to 5 uCi, iv after 1 hr post injection; assay type: ADME, organism-based; conditions: in vivo; outline: as §1
[7] = target: T1, Fatty-acid amide hydrolase 1 (Rattus norvegicus, UniProt P97612); assay: Inhibition of rat recombinant FAAH assessed as [3H]AEA hydrolysis preincubated 30 mins before [3H]AEA substrate addition
T1 sequence (P97612 whole entry): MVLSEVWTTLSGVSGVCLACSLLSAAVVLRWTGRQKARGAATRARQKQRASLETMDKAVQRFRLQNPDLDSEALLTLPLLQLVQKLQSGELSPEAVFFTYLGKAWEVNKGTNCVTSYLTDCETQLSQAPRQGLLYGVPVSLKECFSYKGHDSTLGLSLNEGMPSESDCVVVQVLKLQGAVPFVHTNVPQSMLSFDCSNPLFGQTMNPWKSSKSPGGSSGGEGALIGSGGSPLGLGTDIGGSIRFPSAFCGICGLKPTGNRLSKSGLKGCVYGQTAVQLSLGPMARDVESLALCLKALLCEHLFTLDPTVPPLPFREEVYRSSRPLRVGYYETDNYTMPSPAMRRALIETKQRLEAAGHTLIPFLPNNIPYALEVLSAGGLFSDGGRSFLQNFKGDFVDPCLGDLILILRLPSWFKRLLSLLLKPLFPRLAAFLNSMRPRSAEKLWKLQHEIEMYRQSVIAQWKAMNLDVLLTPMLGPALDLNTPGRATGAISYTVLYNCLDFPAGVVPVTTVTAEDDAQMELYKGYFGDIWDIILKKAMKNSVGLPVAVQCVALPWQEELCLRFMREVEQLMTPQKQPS
Outline: (§3)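 Recombinant MBP-rat FAAH (1.2 µg/assay) in 10 mM Tris-HCl pH 7.6, 1 mM EDTA. Compound used at levels giving 20%, 50% and 80% inhibition and preincubated with enzyme for 15, 30 or 60 min. 2 µM [3H]-AEA then added, 10 min at 37 °C. Aqueous [3H]-ethanolamine counted by scintillation; IC50 by sigmoidal variable-slope fit.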

[8] = target: T1, Fatty-acid amide hydrolase 1; assay: Inhibition of rat recombinant FAAH assessed as [3H]AEA hydrolysis
Outline: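 Recombinant rat FAAH fused to maltose binding protein, 1.2 µg per assay, in 10 mM Tris-HCl pH 7.6 with 1 mM EDTA. Test compound at ten concentrations (5 µM–1.5 nM), no preincubation. [3H]-AEA added at 2 µM final, 10 min at 37 °C. Stopped with chloroform/methanol; [3H]-ethanolamine in aqueous phase counted by scintillation. Three experiments; sigmoidal variable-slope fit of % control.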

[9] = target: T1, Fatty-acid amide hydrolase 1; assay: Inhibition of rat recombinant FAAH assessed as [3H]AEA hydrolysis preincubated 15 mins before [3H]AEA substrate addition; outline: as §3
Mus musculus = organism: Mus musculus; assay: Stability in NMRI mouse by HPLC; assay type: ADME, organism-based; conditions: in vivo
Outline: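 Three male mice injected with about 200 µCi 123I-tracer in ethanol/saline (8:92) and killed at 3 min. Plasma and brain extracted with acetonitrile and centrifuged. Supernatant run on C18 HPLC (acetonitrile/water/formic acid 80:20:0.1, 6 ml/min); 0.5-min fractions gamma-counted, plus radio-TLC.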

[10] = target: T1, Fatty-acid amide hydrolase 1; assay: Inhibition of rat recombinant FAAH assessed as [3H]AEA hydrolysis preincubated 60 mins before [3H]AEA substrate addition; outline: as §3
[11] = target: T1, Fatty-acid amide hydrolase 1; assay: Inhibition of rat recombinant FAAH assessed as [3H]AEA hydrolysis preincubated before [3H]AEA substrate addition; outline: as §3
Brain [12] = assay: Drug uptake in NMRI mouse brain at 4 to 5 uCi, iv after 10 mins post injection; assay type: ADME, organism-based; conditions: in vivo; outline: as §1

Compound	Drug uptake (Brain [1])	Drug uptake (Stomach [2])	Stability (Brain [3])	Drug uptake [4]	Stability (Plasma)	Drug uptake [5]	Drug uptake (Stomach [6])	IC50 [7]	IC50 ([8]; read-out: IC50)	IC50 [9]	Activity (Mus musculus)	IC50 [10]	IC50 [11]	Drug uptake (Brain [12])	IC50 ([8]; read-out: pIC50 (converted))
CCCCC/C=C\C/C=C\CCCCCCCC(=O)NCC[123I]	1.23 % ID/g	2.58 % ID/g	94%	1.84 % ID/g	94%	1.33 % ID/g	24.57 % ID/g	–	–	–	–	–	–	–	–
CCCCC/C=C\C/C=C\CCCCCCCC(=O)NCCI	–	–	–	–	–	–	–	7.64 µM	5.78 µM	6.66 µM	Active	7.33 µM	6.2 µM	–	–
CCCCC/C=C\C/C=C\C/C=C\C/C=C\CCCC(=O)NCC[123I]	–	3.1 % ID/g	89%	1.46 % ID/g	92%	1.04 % ID/g	17.74 % ID/g	–	–	–	–	–	–	0.579 % ID/g	–
CCCCC/C=C\C/C=C\C/C=C\C/C=C\CCCC(=O)NCCI	–	–	–	–	–	–	–	9.89 µM	3.14 µM	7.93 µM	Active	10.1 µM	4.31 µM	–	–
CCCCC/C=C\C/C=C\CCCCCCCC(=O)NCCO [LINOLEOYLETHANOLAMIDE]	–	–	–	–	–	–	–	–	7.58 µM	–	–	–	–	–	7.59 µM
